For data set [1], the species on record is Homo sapiens. Description: Induction of stabilization of hexa-His-tagged human soluble epoxide hydrolase N-terminal phosphatase domain expressed in Escherichia coli BL21(DE3) at 50 uM by differential scanning fluorimetry. In general terms: In DSF a fluorescence change marks the thermal transition of the protein.
In data set [2] the test system is Rattus norvegicus. The experiment in a line: Inhibition of sEH-H in Sprague-Dawley rat assessed as effect on ratio of 14,15-EET to 14,15-DHET in plasma at 30 mg/kg, po after 8 hrs by LC-MS/MS analysis. The class given is functional, organism-based. In short, it runs like this: (§1)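 Male Sprague-Dawley rats given a single oral dose of 30 mg/kg or vehicle (n = 3 per group). Plasma collected 8 h later. Epoxy fatty acid/diol ratios and LPA/corresponding MAG ratios quantified by LC−MS/MS.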

Data set [3] is filed under the species Homo sapiens. Description: Inhibition of soluble epoxide hydrolase N-terminal phosphatase domain in human PBMC assessed as reduction in MAG/LPA ratio at 30 uM incubated for 24 hrs by LC-MS/MS analysis.
The target of data set [4] is T1, Bifunctional epoxide hydrolase 2 (Homo sapiens, UniProt P34913).
T1 sequence (P34913 whole entry): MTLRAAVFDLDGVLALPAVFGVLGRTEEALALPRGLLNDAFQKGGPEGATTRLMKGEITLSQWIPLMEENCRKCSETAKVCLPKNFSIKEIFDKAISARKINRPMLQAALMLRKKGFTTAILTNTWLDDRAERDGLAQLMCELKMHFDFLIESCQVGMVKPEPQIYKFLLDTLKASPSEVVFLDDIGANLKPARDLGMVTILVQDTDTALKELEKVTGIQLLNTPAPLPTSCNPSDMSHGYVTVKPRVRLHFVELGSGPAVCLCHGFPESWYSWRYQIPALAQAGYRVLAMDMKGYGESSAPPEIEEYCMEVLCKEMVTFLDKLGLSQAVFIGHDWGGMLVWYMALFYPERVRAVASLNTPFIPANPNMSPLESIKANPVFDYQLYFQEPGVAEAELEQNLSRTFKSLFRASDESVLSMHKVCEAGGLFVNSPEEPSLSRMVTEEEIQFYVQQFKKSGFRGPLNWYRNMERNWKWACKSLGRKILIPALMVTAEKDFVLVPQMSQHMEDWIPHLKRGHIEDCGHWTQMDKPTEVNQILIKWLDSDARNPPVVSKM
Description: Inhibition of hexa-His-tagged human soluble epoxide hydrolase C-terminal hydrolase domain expressed in Escherichia coli BL21(DE3) pre-incubated for 30 mins before PHOME substrate addition by fluorescence based assay.

For data set [5], the system named is Rattus norvegicus. Description: Inhibition of sEH-H in Sprague-Dawley rat assessed as effect on ratio of 19,20-EpDPA […] in plasma at 30 mg/kg, po after 8 hrs by LC-MS/MS analysis. It counts as functional, organism-based. In short, it runs like this:
as §1

The species named for data set [6] is Homo sapiens.
A short description of data set [7]: Half life in Sprague-Dawley rat at 30 mg/kg, po monitored over 8 hrs by LC-MS analysis. The class given is ADME, organism-based. Conditions: in vivo. The method, boiled down:
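Male Sprague-Dawley rats (n = 3) given a single oral dose of 30 mg/kg. Plasma compound concentration followed over 8 h. Cmax and half-life derived from the plasma concentration–time profile.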

For data set [8], the system named is Rattus norvegicus. The experiment in a line: Inhibition of sEH-H in Sprague-Dawley rat assessed as effect on ratio of 12,13-EpOME to 12,13-DiHOME in plasma at 30 mg/kg, po after 8 hrs by LC-MS/MS analysis. The class given is functional, organism-based. The method, boiled down:
as §1

For data set [9], the system named is Rattus norvegicus. Description: Inhibition of sEH-P in Sprague-Dawley rat assessed as effect on ratio of sn1-20:4 LPA to corresponding monoacylglycerol species in plasma at 30 mg/kg, po after 8 hrs by LC-MS/MS analysis. The class given is functional, organism-based. The method, boiled down:
as §1

Data set [10] can be described thus: Competitive inhibition of hexa-His-tagged human soluble epoxide hydrolase N-terminal phosphatase domain expressed in Escherichia coli BL21(DE3) pre-incubated for 30 mins before DiFMUP substrate addition by fluorescence based assay.
For data set [11], the target named is T2, Bifunctional epoxide hydrolase 2 (Rattus norvegicus, UniProt P80299).
T2 sequence (P80299 whole entry): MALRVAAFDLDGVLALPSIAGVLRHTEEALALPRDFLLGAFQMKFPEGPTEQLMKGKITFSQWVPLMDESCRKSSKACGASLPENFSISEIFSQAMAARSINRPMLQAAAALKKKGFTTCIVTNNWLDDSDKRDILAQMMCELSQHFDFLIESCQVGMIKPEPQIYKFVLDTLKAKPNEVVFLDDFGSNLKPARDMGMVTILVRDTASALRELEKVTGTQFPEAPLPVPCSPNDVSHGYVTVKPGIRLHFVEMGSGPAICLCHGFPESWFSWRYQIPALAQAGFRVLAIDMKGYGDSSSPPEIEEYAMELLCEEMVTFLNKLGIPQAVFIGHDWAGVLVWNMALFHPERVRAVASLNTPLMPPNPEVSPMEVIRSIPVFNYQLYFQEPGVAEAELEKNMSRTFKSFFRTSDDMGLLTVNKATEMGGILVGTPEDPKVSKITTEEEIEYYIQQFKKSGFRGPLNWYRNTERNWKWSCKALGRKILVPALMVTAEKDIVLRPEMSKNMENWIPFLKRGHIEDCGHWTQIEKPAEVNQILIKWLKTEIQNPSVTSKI
Description: Inhibition of phosphatase activity of full length rat soluble epoxide hydrolase pre-incubated for 30 mins before FDP substrate addition by fluorescence based assay.

The target of data set [12] is T1, Bifunctional epoxide hydrolase 2. Description: Inhibition of hydrolase activity of full length human soluble epoxide hydrolase pre-incubated for 30 mins before PHOME substrate addition by fluorescence based assay. The method, boiled down: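 Hydrolase assay with 0.1 μM full-length enzyme in Bis-Tris pH 7 containing 0.1 mg/mL BSA and 0.01% Triton X-100. Reaction started with PHOME (50 μM final). Triplicates.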

2 molecules from ChEMBL document CHEMBL4414562, “Discovery of the First in Vivo Active Inhibitors of the Soluble Epoxide Hydrolase Phosphatase Domain” (J Med Chem, 2019) can be followed below.

The source made the active and inactive calls. The rule behind the calls is not given here.

For `O=C(O)CCCc1nc(-c2ccc(Cl)c(Cl)c2)c(-c2ccccc2)o1`, the result in data set [1] was Active. Also, the inhibition entry in data set [2], in data set [5] and in [8] was “inactive” throughout. In addition, the inhibition entry in data set [3] and in data set [9] was “Active” each time. In data set [4], the IC50 came out at 12 µM. Also, in data set [6], the ΔTm is 6.6 °C. Further, the t1/2 in data set [7] was 7 h. In addition, affinity in data set [10] was put at a Ki of 0.05 µM.

On to `O=C(O)CCc1nc(-c2ccccc2)c(-c2ccccc2)o1` [OXAPROZIN], for which the IC50 was 62.5 µM in [11] and greater than 300 µM in data set [12].

Usually IC50 stands for the concentration at which inhibition is half-maximal. The term ΔTm denotes the shift of the melting midpoint relative to a reference. As usually defined, the Ki is the dissociation constant of the complex between target and ligand, obtained from inhibition or displacement. Low readings indicate a stronger hold on the target, high ones a looser hold on the target.
